Source: ChEMBL document CHEMBL1795254, “Synthesis, structure-affinity relationships, and molecular modeling studies of novel pyrazolo[3,4-c]quinoline derivatives as adenosine receptor antagonists” (Bioorg Med Chem, 2011)

Experiments:
[1] = molecular target: T1, Adenosine receptor A2a (Homo sapiens, UniProt P29274); settings: CHO, 10 uM
[2] = molecular target: T2, Adenosine receptor A1 (Homo sapiens) (UniProt P30542); test: Displacement of [3H]DPCPX from human recombinant adenosine A1 receptor expressed in CHO cell membranes at 1 uM by scintillation counting
T2 sequence (whole entry): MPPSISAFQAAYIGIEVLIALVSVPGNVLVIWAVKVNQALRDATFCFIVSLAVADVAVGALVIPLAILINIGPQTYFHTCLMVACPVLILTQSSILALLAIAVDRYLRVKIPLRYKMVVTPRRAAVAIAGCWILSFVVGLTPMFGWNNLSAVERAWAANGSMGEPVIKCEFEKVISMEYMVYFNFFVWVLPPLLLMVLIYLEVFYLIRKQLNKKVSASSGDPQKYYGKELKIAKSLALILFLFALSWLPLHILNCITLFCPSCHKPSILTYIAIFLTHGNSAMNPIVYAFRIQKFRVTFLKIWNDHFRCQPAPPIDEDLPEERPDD
Procedure, shortened: (§1)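 hA1 CHO membranes incubated with 1 nM [³H]DPCPX for 120 min at 25 °C in 50 mM Tris-HCl, pH 7.4. Ki from six to eight antagonist concentrations: IC50 converted by Cheng–Prusoff, curves fitted by weighted nonlinear least squares, four separate assays in duplicate (mean ± SEM). Single-concentration runs give percentage inhibition of specific binding.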

[3] = molecular target: T1, Adenosine receptor A2a; test: Displacement of [3H]ZM241385 from human recombinant adenosine A2A receptor expressed in CHO cell membranes at 1 uM by scintillation counting
Procedure, shortened: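 Uses 1 nM [³H]ZM241385 with hA2A CHO membranes in 50 mM Tris-HCl, 10 mM MgCl2, pH 7.4, for 60 min at 4 °C. Ki from six to eight antagonist concentrations via Cheng–Prusoff with weighted nonlinear least-squares fitting; four assays in duplicate (mean ± SEM). Single-concentration runs give percentage inhibition.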

[4] = molecular target: T3, Adenosine receptor A3 (Homo sapiens) (UniProt P0DMS8); test: Displacement of [125I]I-AB-MECA from human recombinant adenosine A3 receptor expressed in CHO cells at 1 uM by scintillation counting; type: cell-based
T3 sequence (whole entry): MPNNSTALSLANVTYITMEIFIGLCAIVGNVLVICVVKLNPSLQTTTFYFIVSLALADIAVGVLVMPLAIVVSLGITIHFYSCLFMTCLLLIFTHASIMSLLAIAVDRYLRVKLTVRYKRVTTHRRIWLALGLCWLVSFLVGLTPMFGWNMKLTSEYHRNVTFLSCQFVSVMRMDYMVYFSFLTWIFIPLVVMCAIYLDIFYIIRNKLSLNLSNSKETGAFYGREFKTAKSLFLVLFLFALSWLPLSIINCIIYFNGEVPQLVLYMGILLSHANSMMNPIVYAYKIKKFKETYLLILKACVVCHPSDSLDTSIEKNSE
Procedure, shortened: (§2)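 For hA3, CHO membranes are incubated with [¹²⁵I]AB-MECA in 50 mM Tris-HCl, 10 mM MgCl2, 1 mM EDTA, pH 7.4, for 120 min at 4 °C. Ki from six to eight ligand concentrations via Cheng–Prusoff with weighted nonlinear least-squares fitting; four assays in duplicate (mean ± SEM). Single-concentration runs give percentage inhibition.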

[5] = molecular target: T4, Adenosine receptor A2b (Homo sapiens) (UniProt P29275); test: Antagonist activity at human recombinant adenosine A2B receptor expressed in CHO cells assessed as inhibition of NECA-induced cAMP levels at 1 uM; type: functional, cell-based
T4 sequence (whole entry): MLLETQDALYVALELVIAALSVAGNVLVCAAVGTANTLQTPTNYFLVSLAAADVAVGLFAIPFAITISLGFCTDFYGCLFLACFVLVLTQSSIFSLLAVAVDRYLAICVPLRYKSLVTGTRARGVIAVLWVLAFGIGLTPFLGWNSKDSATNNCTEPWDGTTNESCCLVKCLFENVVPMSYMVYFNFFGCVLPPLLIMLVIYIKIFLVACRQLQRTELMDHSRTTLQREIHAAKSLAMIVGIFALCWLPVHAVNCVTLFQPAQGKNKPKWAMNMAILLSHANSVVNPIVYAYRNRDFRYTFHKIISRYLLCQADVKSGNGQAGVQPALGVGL
Procedure, shortened: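 hA2B-transfected CHO cells (1×10⁶/assay), preincubated 10 min at 37 °C in pH 7.4 saline-Hepes-glucose buffer with 2 IU/ml adenosine deaminase and Ro 20-1724 as phosphodiesterase inhibitor. Compound tested against 200 nM NECA-stimulated cAMP. Reaction stopped with cold 6% TCA and ether-extracted. cAMP measured by competition binding with [³H]cAMP and bovine adrenal binding protein (150 min, 4 °C), charcoal separation, scintillation counting; expressed as percentage inhibition.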

[6] = molecular target: T5, Adenosine receptor A1 (Homo sapiens, UniProt P30542); test: Displacement of [3H]DPCPX from human recombinant adenosine A1 receptor expressed in CHO cell membranes by scintillation counting
T5 sequence (P30542 whole entry): T2 sequence (whole entry)
Procedure, shortened: as §1

[7] = molecular target: T1, Adenosine receptor A2a; test: Displacement of [3H]ZM241385 from human recombinant adenosine A2A receptor expressed in CHO cell membranes by scintillation counting
[8] = molecular target: T6, Adenosine receptor A3 (Homo sapiens, UniProt P0DMS8); test: Displacement of [125I]I-AB-MECA from human recombinant adenosine A3 receptor expressed in CHO cells by scintillation counting; type: cell-based
T6 sequence (P0DMS8 whole entry): T3 sequence (whole entry)
Procedure, shortened: as §2

T1 sequence (P29274 whole entry): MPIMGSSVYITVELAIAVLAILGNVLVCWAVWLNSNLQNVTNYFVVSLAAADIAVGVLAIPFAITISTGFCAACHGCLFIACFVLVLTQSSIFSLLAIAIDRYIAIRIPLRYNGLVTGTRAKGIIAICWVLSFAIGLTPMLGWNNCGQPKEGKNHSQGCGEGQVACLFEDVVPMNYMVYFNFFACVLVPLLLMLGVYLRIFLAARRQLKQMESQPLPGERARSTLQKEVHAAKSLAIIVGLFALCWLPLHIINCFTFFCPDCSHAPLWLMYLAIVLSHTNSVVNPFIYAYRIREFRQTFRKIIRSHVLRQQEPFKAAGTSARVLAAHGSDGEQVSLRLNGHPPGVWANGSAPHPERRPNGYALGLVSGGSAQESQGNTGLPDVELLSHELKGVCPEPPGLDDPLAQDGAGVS

Row | Structure (SMILES) | inhibition [1] [%] | inhibition [2] [%] | inhibition [3] [%] | inhibition [4] [%] | inhibition [5] [%] | Ki [6] [µM] | Ki [7] [µM] | Ki [8] [µM]
1 | O=c1[nH]c2ccccc2c2cn(-c3ccccc3)nc12 | 43 |  |  |  |  |  |  | 
2 | O=C(Nc1cccc2c1[nH]c(=O)c1nn(-c3ccccc3)cc12)OCc1ccccc1 |  | 3 | 1 | 14 | 5 |  |  | 
3 | O=c1[nH]c2c(OC(c3ccccc3)c3ccccc3)cccc2c2cn(-c3ccccc3)nc12 |  | 6 | 1 | 6 | 7 |  |  | 
4 | Nc1nc2c(O)cccc2c2cn(-c3ccccc3)nc12 |  |  | 19 | 20 | 4 | 0.1 |  | 
5 | Nc1nc2c(Br)cccc2c2cn(-c3ccccc3)nc12 |  |  | 35 | 29 | 2 | 0.3 |  | 
6 | Nc1nc2c(NCc3ccccc3)cccc2c2cn(-c3ccccc3)nc12 |  |  | 1 | 1 | 3 | 0.455 |  | 
7 | Cn1cc2c(n1)c(N)nc1ccccc12 |  | 20 | 26 | 18 | 5 |  |  | 
8 | Nc1nc2c(OCCc3ccccc3)cccc2c2cn(-c3ccccc3)nc12 |  | 40 | 11 | 28 | 5 |  |  | 
9 | Cn1cc2c(n1)c(=O)[nH]c1ccccc12 |  | 2 | 1 | 12 | 2 |  |  | 
10 | Nc1nc2c(OCc3ccccc3)cccc2c2cn(-c3ccccc3)nc12 |  |  | 16 | 20 | 5 | 0.14 |  | 

Results, then the compound that gave them:

Row | inhibition [1] [%] | inhibition [2] [%] | inhibition [3] [%] | inhibition [4] [%] | inhibition [5] [%] | Ki [6] [µM] | Ki [7] [µM] | Ki [8] [µM] | Structure (SMILES)
11 |  | 8 | 1 | 18 | 5 |  |  |  | Nc1cccc2c1[nH]c(=O)c1nn(-c3ccccc3)cc12
12 |  |  |  |  | 4 | 0.97 | 0.75 | 0.5 | Cn1cc2c(n1)c(N)nc1c(OCc3ccccc3)cccc12
13 |  | 1 | 5 | 16 | 4 |  |  |  | O=c1[nH]c2c(O)cccc2c2cn(-c3ccccc3)nc12
14 |  | 2 | 1 |  | 3 |  |  | 0.6 | Cn1cc2c(n1)c(=O)[nH]c1c(OCc3ccccc3)cccc12
15 |  | 8 | 17 | 16 | 5 |  |  |  | O=c1[nH]c2c(Br)cccc2c2cn(-c3ccccc3)nc12
16 |  | 20 | 1 | 33 | 2 |  |  |  | O=c1[nH]c2c(OCc3ccccc3)cccc2c2cn(-c3ccccc3)nc12
